Sampled rows, rich in hits. Any-hit rate of the full collection: about 3.5%.
MrgX1 antagonist – blocks BAM8-22 activation of human MrgX1 receptor; Q96LB2; MRGX1-HEK293 calcium flux, Fluo-4, BAM8-22 antagonism; hits give low values; B-score at 10 µM; hit rate 1.3% among 310,000; AID 588676;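 active = calcium-response B-score plate-corrected more than 3 library SD below zero, starting fluorescence within 5 deviations, no agonist response on first addition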;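 note: peak minus trough fluorescence over baseline after final BAM8-22 challenge near maximal dose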
Target sequence (Q96LB2 whole entry, looked up): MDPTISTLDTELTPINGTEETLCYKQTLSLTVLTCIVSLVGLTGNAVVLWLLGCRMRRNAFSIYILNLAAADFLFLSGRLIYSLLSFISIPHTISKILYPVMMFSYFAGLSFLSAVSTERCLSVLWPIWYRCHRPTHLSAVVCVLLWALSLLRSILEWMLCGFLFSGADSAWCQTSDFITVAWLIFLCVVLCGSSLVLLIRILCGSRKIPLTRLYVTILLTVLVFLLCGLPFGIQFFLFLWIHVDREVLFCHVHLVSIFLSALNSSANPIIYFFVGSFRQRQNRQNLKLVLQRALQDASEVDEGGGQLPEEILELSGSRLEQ
MrgX1 PAM – human MrgX1 positive allosteric modulation, primary screen | Q96LB2 | MrgX1-HEK293, Fluo-4 calcium flux, FDSS; hits give high values | B-score at 10 µM | hit rate 0.63% among 310,000 | AID 588675;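 active = plate-corrected calcium response at least 3 library SD above typical, normal starting fluorescence, not activating the receptor alone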;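 note: compound read alongside a low EC10 to EC30 dose of BAM8-22 agonist; peak minus trough fluorescence over baseline measured at the second addition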
RGS4 pot – RGS4 potentiation or activation | HEK293 M3R/inducible RGS4, carbachol calcium flux Fluo4; hits give low values | B-score at 10 µM | hit rate 0.92% among 310,000 | AID 463111;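 active = B-score of the integrated calcium signal more than 4 SD below the library mean, with starting fluorescence not abnormally high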;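 note: negative B-score means reduced calcium response which marks RGS4 activation or potentiation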
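System – HEK293 FlpIn-TREx cells, stable M3R, doxycycline-inducible RGS4 · Reagent – ECmax carbachol challenge · Times – compound preincubation 20 min at room temperature before agonist · Technique – Fluo4 fluorescence kinetic imaging of calcium · Measure – B score of integrated Fluo4 ratio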
MrgX1 ag – agonists of human MrgX1 receptor; Q96LB2; MrgX1-HEK293 cells, Fluo-4 calcium fluorescence, agonist mode; hits give high values; B-score at 10 µM; hit rate 0.44% among 310,000;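 active = calcium response B-score plate-corrected fluorescence ratio at least 3 library SD, with starting fluorescence B-score inside 5 SD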
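Test system: HEK293 cells stably expressing human MrgX1 receptor; Input: fifteen thousand cells per well; Dosing: compound delivered in addition one of three; Schedule: overnight seeding, then 1 h dark dye loading; Technique: Fluo-4 NW calcium fluorescence; Measure: B-scored fluorescence response ratio; Controls: positive and negative controls per plate.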
RGS4 block – inhibitors of human RGS4. P49798. HEK293 M3R/RGS4 inducible, Fluo-4 calcium flux; hits give high values; triggered by carbachol at its EC20. B-score at 10 µM. hit rate 0.45% among 310,000;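 active = B-score, a plate-corrected calcium signal, over three deviations above library mean, with baseline fluorescence within five deviations of library mean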;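 note: RGS4 expression induced by doxycycline in cells with stable M3 receptor; B-score is computed from the integrated fluorescence ratio over baseline after carbachol; higher B-score means a larger calcium signal and so more RGS4 inhibition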
Target sequence (P49798 whole entry, looked up): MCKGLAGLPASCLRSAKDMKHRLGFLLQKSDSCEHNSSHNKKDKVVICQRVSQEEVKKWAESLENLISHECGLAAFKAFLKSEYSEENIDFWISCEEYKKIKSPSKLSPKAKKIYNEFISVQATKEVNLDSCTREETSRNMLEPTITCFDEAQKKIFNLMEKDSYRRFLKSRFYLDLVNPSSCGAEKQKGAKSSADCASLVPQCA
MrgX1 ant reconf – confirmation of human MrgX1 receptor antagonists | shares compounds with MrgX1 antagonist | hit rate 19% among 2,300 | MrgX1-HEK293, BAM8-22 calcium flux, Fluo-4; hits give low values | remaining BAM8-22 calcium response % of control (hits give low values), % at 10 µM;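 active = remaining agonist calcium response no higher than 100% minus 3 SD of agonist-only control wells, with starting fluorescence near control levels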;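 note: agonist BAM8-22 given at a near maximal EC90 to ECmax level; peak minus minimum fluorescence divided by baseline after agonist addition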
HEK293 Ca flux – counter-screen for MrgX1 antagonists: effect in parental HEK293 cells; shares compounds with MrgX1 antagonist; Fluo-4 calcium fluorescence, FDSS; fluorescence ratio F(max-min)/F0 at 10 µM; hit rate 2% among 4,000; AID 624111;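 active = duplicate-averaged calcium fluorescence ratio at least three times the standard deviation of buffer wells, a nonspecific response in parental cells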
HEK293 Ca counter – MrgX1 allosteric activator counter-screen hit in parental HEK293 cells. hit rate 0.4% among 4,000. fluorescence ratio F(max-min)/F0 at 10 µM. parental HEK293 calcium flux, Fluo-4 fluorescence ratio; hits give high values. shares compounds with MrgX1 antagonist;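 active = calcium fluorescence ratio, averaged over duplicates, at least 3 SD of the buffer-well ratio, meaning a nonspecific response in receptor-free cells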;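 note: untransfected parental HEK293 lacking MrgX1 used as counterscreen for MrgX1 allosteric activators; fluorescence change taken during the second addition on a kinetic imager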
HEK293 Ca cntr2 – counter-screen for MrgX1 activators: effect in parental HEK293 cells | shares compounds with MrgX1 antagonist | Fluo-4 calcium fluorescence (FDSS); hits give high values | fluorescence ratio F(max-min)/F0 at 10 µM | hit rate 8.7% among 4,000 | AID 624115;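 active = calcium fluorescence ratio at least three times the spread of buffer wells, meaning a non-specific response in parental cells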
Active calls of the source: *; i = inactive; . = no result given.

SMILES	MrgX1 antagonist	MrgX1 PAM	RGS4 pot	MrgX1 ag	RGS4 block	MrgX1 ant reconf	HEK293 Ca flux	HEK293 Ca counter	HEK293 Ca cntr2
CCOC(=O)C1=C(CSc2nc3c(cc2C#N)CN(C)CC3)OC(N)=C(C#N)C1c1ccc(F)cc1 (stereo not drawn)	-5.4*	i	i	i	i	i	i	i	i
O=C(CC1C(=O)NCCN1C(=O)Nc1ccccc1)Nc1cc(Cl)ccc1Cl (stereo not drawn)	i	i	i	i	i	.	.	.	.
O=C(CSC1=NS(=O)(=O)c2cc(Cl)ccc2N1)Nc1ccccc1C(F)(F)F	-10*	i	i	i	i	i	i	i	i
OC1CCN(CC(O)C(F)(F)F)CC1 (stereo not drawn)	-5.7*	i	i	i	i	i	i	i	i
CN(C)C(CNC(=O)c1ccc(NS(=O)(=O)c2ccc(F)cc2)cc1)c1ccco1 (stereo not drawn)	-6.1*	i	i	i	i	i	i	i	i
COC(=O)c1ccc(C(=O)OC)c(NC(=O)CS(=O)(=O)Cc2ccccc2)c1	i	i	i	i	i	.	.	.	.
CNC(=O)COC(=O)c1nc(-n2nc(C)cc2C)ccc1Cl	-6.8*	i	i	i	i	i	i	i	i
O=C(Nc1ccc2[nH]ccc2c1)c1ccccc1	-7.8*	i	i	i	i	84%*	i	i	i
O=C(NCCc1c[nH]c2ccccc12)c1c(Cl)nc2sccn12	i	i	i	i	i	.	.	.	.
COc1ccc(C(=O)NCC(=O)OCC(=O)Nc2sccc2C#N)cc1OC	-4.6*	i	i	i	i	i	i	i	i
COc1ccccc1-n1cnc2cc(C(=O)NCc3ccco3)ccc21	i	i	.	i	.	.	.	.	.
Cc1cc(C)c(NC(=O)COC(=O)CSc2ccc(Br)cc2C)c(C)c1	i	i	i	i	i	.	.	.	.
Cc1ccc(S(=O)(=O)c2ccc(Cl)cc2)cc1S(=O)(=O)N(C)CC(=O)O	-5.9*	i	i	i	i	i	i	i	i
O=C(O)c1ccccc1NSc1ccccc1[N+](=O)[O-]	i	i	i	i	i	.	.	.	.
Nc1c(C(=O)NCc2ccco2)c2nc3ccccc3nc2n1CCc1ccccc1F	-7.5*	i	i	i	i	i	i	i	i
COc1ccc(-n2c(COc3ccc(Cl)cc3)nnc2SCc2ccc(C#N)cc2)cc1	i	i	i	i	i	.	.	.	.
O=C(NCCNc1ccc(Cl)cc1[N+](=O)[O-])c1cccnc1	i	i	i	i	i	.	.	.	.
N=C1C(c2ccccc2)=C(O)CN1c1cccc(S(N)(=O)=O)c1	i	i	i	i	i	.	.	.	.
Cc1c(Cl)cccc1NC(=O)CSC(C)c1nc2ccccc2c(=O)[nH]1 (stereo not drawn)	i	i	i	i	i	.	.	.	.
Nc1nc(Nc2cccc(Cl)c2)nc(NCCO)c1[N+](=O)[O-]	i	i	i	i	i	.	.	.	.
CN(CC(=O)Nc1c(Cl)cccc1Cl)C(=O)c1ccc2nc[nH]c2c1	-7.1*	i	i	i	i	73%*	i	i	i
CCc1ccc(S(=O)(=O)/N=C2\C=C(NS(=O)(=O)c3ccccc3)C(=O)c3ccccc32)cc1	.	.	i	.	i	.	.	.	.
CCCCN(C)C(=S)Nc1ccc(Oc2ccccc2)cc1	-6.3*	i	i	i	i	i	i	i	i
CS(=O)(=O)c1ccc2nc(NC(=O)C3=NN(c4ccccc4)C(=O)CC3)sc2c1	i	i	i	i	i	.	.	.	.
CCN(C(=O)COc1ncnc2ccc(Br)cc12)C1CCS(=O)(=O)C1 (stereo not drawn)	-5.7*	i	i	i	i	i	i	i	i
SMILES	MrgX1 antagonist	MrgX1 PAM	RGS4 pot	MrgX1 ag	RGS4 block	MrgX1 ant reconf	HEK293 Ca flux	HEK293 Ca counter	HEK293 Ca cntr2
COc1ccc(C(=O)NC2CC2)cc1OC1CCN(Cc2ccc(F)cc2F)CC1	-5.6*	i	i	i	i	i	i	i	i
O=C(C1CCC1)N1CCc2cc(S(=O)(=O)NCc3ccccn3)ccc21	i	i	i	i	i	.	.	.	.
CC12CCCC[C@@H]1CCC1C2CCC2(C)C1CC[C@@]2(O)CNCCO (stereo partly drawn)	-7.8*	i	i	i	i	i	i	i	i
COc1cccc(C2CC(c3ccc(Cl)cc3Cl)Nc3nc(N)nn32)c1 (stereo not drawn)	i	i	i	i	i	.	.	.	.
Cc1ccc(S(=O)(=O)NC(C)(C)CSc2ncccn2)cc1	-9.9*	i	i	i	i	i	i	i	i
CC1CCCC(NC(=O)c2cccc(S(=O)(=O)N3CCN(c4ccccc4)CC3)c2)C1C (stereo not drawn)	-9.2*	i	i	i	i	i	i	i	i
CCn1cc(Cl)c(C(=O)N2N=C(c3ccc4ccccc4c3)CC2c2ccccc2O)n1 (stereo not drawn)	i	i	i	i	i	.	.	.	.
CC(=O)c1c[nH]c2ccc(C)cc2c1=O	-4.9*	i	i	i	i	70%*	i	i	i
CC1CN(C(=O)c2cccc(Oc3ccccc3)c2)CC(C)O1 (stereo not drawn)	-4.7*	i	i	i	i	i	i	i	i
CSCc1ccc(C(=O)Nc2cccc(C)c2C)cc1	i	i	i	i	i	.	.	.	.
Cc1ccc(C(CNS(=O)(=O)c2ccc(Br)cc2)N2CCN(C)CC2)cc1 (stereo not drawn)	i	i	i	i	i	.	.	.	.
COc1cccc(CNC(=O)Cn2cccc2)c1	-9.8*	i	i	i	i	81%*	i	i	i
